# Measured values as given in ChEMBL document CHEMBL1152663, “Antimalarial and antitrypanosomal activity of a series of amide and sulfonamide derivatives of a 2,5-diaminobenzophenone” (Bioorg Med Chem, 2009).
# Activity calls are given as the source filed them. The calls are words filed in the database; no cut-off is given here.
# Assays:
# [1] = system: Trypanosoma brucei brucei; test: Antitrypanosomal activity against Trypanosoma brucei brucei TC221 after 72 hrs by alamar blue assay; assay type: functional, organism-based; conditions: TC221, 72 h
# Summary of the method: (§1)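 T. b. brucei TC 221 trypomastigotes grown in Baltz medium; 10⁴ parasites/mL exposed to graded compound concentrations (DMSO or 0.1 M NaOH solutions) at 37 °C, 5% CO₂. Alamar Blue absorbance at 550 nm (reference 630 nm) read at 48 h and 72 h. Parasite-only and compound-only controls; ED₅₀ by linear interpolation of three measurements.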
# [2] = Selectivity index, ratio of CC50 for human HeLa cells to IC50 for Plasmodium falciparum Dd2 […] cells; assay type: functional
# Summary of the method: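 Selectivity index computed as HeLa CC₅₀ (72 h methylene blue assay) divided by P. falciparum Dd2 IC₅₀ (72 h [³H]-hypoxanthine assay).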
# [3] = system: Trypanosoma brucei brucei; test: Antitrypanosomal activity against Trypanosoma brucei brucei TC221 after 48 hrs by alamar blue assay; assay type: functional, organism-based; conditions: TC221, 48 h; summary of the method: as §1
# [4] = Cytotoxicity against human HeLa cells after 72 hrs by methylene blue staining; assay type: cell-based
# Summary of the method: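 HeLa cells in RPMI 1640 with 10% heat-inactivated FBS and gentamicin; ~10,000 cells/well preincubated 48 h, then exposed to compound (DMSO stock 10 mg/mL diluted 1:200) for 72 h at 37 °C, 5% CO₂. Glutaraldehyde fixation, 0.05% methylene blue staining, elution with 0.33 M HCl, OD 660 nm.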
# [5] = biological target: T1, Multidrug resistance protein Pgh1 (Plasmodium falciparum) (UniProt Q9NG76); test: Inhibition of Plasmodium PGH1-mediated fluorochrome accumulation into parasite digestive vacuole at […] concentration
# T1 sequence (whole entry): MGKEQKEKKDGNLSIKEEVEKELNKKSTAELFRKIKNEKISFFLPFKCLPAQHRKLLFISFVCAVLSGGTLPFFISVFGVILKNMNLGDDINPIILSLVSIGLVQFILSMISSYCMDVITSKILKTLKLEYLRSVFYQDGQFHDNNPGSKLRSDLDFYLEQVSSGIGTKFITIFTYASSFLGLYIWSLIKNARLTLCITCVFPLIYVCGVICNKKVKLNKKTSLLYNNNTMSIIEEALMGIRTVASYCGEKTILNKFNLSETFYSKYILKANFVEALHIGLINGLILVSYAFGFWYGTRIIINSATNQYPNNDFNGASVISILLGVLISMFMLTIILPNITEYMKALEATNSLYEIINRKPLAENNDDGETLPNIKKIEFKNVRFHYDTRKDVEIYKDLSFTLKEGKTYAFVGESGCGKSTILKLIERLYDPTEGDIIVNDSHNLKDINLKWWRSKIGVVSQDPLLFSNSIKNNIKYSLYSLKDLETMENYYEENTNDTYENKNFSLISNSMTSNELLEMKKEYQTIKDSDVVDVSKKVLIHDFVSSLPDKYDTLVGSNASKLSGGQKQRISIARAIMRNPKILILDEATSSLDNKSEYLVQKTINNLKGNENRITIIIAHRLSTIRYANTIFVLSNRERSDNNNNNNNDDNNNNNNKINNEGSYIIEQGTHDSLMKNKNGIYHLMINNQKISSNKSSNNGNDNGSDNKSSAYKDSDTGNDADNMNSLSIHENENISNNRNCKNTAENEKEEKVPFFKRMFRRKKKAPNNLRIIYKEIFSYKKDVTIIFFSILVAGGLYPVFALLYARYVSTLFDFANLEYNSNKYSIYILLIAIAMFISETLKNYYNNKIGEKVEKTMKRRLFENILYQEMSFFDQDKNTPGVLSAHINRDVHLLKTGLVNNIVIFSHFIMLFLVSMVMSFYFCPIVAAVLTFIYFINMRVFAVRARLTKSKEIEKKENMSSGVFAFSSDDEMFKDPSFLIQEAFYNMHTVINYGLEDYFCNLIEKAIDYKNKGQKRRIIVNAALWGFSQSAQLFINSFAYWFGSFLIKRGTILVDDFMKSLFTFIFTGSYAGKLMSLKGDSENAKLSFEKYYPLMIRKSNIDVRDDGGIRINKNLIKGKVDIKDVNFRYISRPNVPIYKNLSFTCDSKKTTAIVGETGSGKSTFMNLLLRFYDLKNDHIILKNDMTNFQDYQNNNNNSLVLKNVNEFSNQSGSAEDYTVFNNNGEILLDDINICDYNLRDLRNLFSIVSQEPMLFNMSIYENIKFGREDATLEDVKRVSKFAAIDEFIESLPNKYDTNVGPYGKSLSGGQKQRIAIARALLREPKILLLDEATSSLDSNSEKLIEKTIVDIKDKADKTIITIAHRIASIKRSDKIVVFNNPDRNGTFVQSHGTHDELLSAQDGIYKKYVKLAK
# Plasmodium falciparum = test: Antimalarial activity against Plasmodium falciparum Dd2 […] cells after 72 hrs by [3H]hypoxanthine incorporation assay; assay type: functional, organism-based
# Summary of the method: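 Synchronized (sorbitol) blood-stage P. falciparum Dd2 cultures exposed to a range of compound concentrations for 72 h; growth read by [³H]-hypoxanthine incorporation, percent inhibition used to derive IC₅₀. At least three independent repeats, mean ± SEM.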
# [6] = biological target: ATP-dependent translocase ABCB1 (Homo sapiens, UniProt P08183); test: Inhibition of ABCB1 overexpressed in human CCRF-CEM/VCR1000 cell assessed as inhibition of daunomycin efflux after 30 mins by FACS analysis
SMILES,IC50 [1] [µM],IC50 [3] [µM],inhibition [5],IC50 (Plasmodium falciparum) [µM],EC50 [6] [µM],Ratio CC50/IC50 [2],CC50 at 72 h [4] [µM]
CN1CCN(CC(=O)Nc2ccc(NC(=O)c3ccccc3)cc2C(=O)c2ccccc2)CC1,83.2,49.4,inactive,> 16,–,>7,> 109
CN1CCN(CC(=O)Nc2ccc(NC(=O)CCc3ccccc3)cc2C(=O)c2ccccc2)CC1,21.9,13.9,inactive,6.72,2.23,12,80
CC1CCN(C(=O)Nc2ccc(NC(=O)C(c3ccccc3)N3CCN(C)CC3)c(C(=O)c3ccccc3)c2)CC1 (centres undefined),–,–,inactive,> 16,4.97,–,–
CCC(=O)Nc1ccc(NC(=O)CN2CCN(C)CC2)c(C(=O)c2ccccc2)c1,71.5,53.4,inactive,> 16,–,>8,> 122
CC(=O)Nc1ccc(NC(=O)CN2CCN(C)CC2)c(C(=O)c2ccccc2)c1,22.9,23.1,inactive,9.45,–,6,53
CN1CCN(C(C(=O)Nc2ccc(NS(C)(=O)=O)cc2C(=O)c2ccccc2)c2ccccc2)CC1 (racemic),5.84,5.58,inactive,10.6,15.5,9,99
CN1CCN(C(C(=O)Nc2ccc(NC(=O)c3ccc4ccccc4c3)cc2C(=O)c2ccccc2)c2ccccc2)CC1 (racemic),2.64,1.98,inactive,0.24,0.04,17,4
CN1CCN(C(C(=O)Nc2ccc(NC(=O)CCc3ccccc3)cc2C(=O)c2ccccc2)c2ccccc2)CC1 (racemic),3.02,3.27,inactive,1.8,0.06,4,8
CN1CCN(C(C(=O)Nc2ccc(NC(=O)Cc3ccccc3)cc2C(=O)c2ccccc2)c2ccccc2)CC1 (racemic),3.25,3.64,inactive,2,0.36,8,16
CN1CCN(C(C(=O)Nc2ccc(N(S(=O)(=O)c3ccccc3)S(=O)(=O)c3ccccc3)cc2C(=O)c2ccccc2)c2ccccc2)CC1 (racemic),3.12,3.01,inactive,1.24,0.04,10,12
CC(=O)Nc1ccc(NC(=O)C(c2ccccc2)N2CCN(C)CC2)c(C(=O)c2ccccc2)c1 (racemic),6.59,9.05,inactive,9.72,6.29,11,105
CN1CCN(C(C(=O)Nc2ccc(NC(=O)C(C)(C)C)cc2C(=O)c2ccccc2)c2ccccc2)CC1 (racemic),4.67,11.4,inactive,3.04,0.39,15,45

# Further lines, with some results ahead:
IC50 [1] [µM],IC50 [3] [µM],inhibition [5],IC50 (Plasmodium falciparum) [µM],EC50 [6] [µM],SMILES,Ratio CC50/IC50 [2],CC50 at 72 h [4] [µM]
2.01,0.81,inactive,2.01,0.48,CN1CCN(CC(=O)Nc2ccc(NC(=O)c3ccc4ccccc4c3)cc2C(=O)c2ccccc2)CC1,5,9
–,–,inactive,0.11,0.46,CC(C)N(C(=O)Nc1ccc(NC(=O)C(c2ccccc2)N2CCN(C)CC2)c(C(=O)c2ccccc2)c1)C(C)C (centres undefined),36,4
7.02,5.06,inactive,2.26,5.12,CN1CCN(C(C(=O)Nc2ccc(NC(=O)c3cccnc3)cc2C(=O)c2ccccc2)c2ccccc2)CC1 (centres undefined),16,37
3.28,3.28,inactive,1.61,0.24,CN1CCN(C(C(=O)Nc2ccc(NC(=O)c3ccccc3)cc2C(=O)c2ccccc2)c2ccccc2)CC1 (racemic),10,16
24.6,16.7,inactive,7.19,3.3,CCC(=O)Nc1ccc(NC(=O)C(c2ccccc2)N2CCN(C)CC2)c(C(=O)c2ccccc2)c1 (racemic),12,84
2.68,1.93,inactive,0.93,0.23,CN1CCN(C(C(=O)Nc2ccc(NC(=O)c3cccc4ccccc34)cc2C(=O)c2ccccc2)c2ccccc2)CC1 (racemic),4,4
2.92,5.38,inactive,0.91,0.89,CN1CCN(C(C(=O)Nc2ccc(NS(=O)(=O)c3ccccc3)cc2C(=O)c2ccccc2)c2ccccc2)CC1 (racemic),29,26
